From article PMC7965737 (Bioconjugate chemistry, 2019)
Counter-ions that a name gives are not always drawn.

What was measured:
MCF-10A = assay: MTT cytotoxicity assay, MCF-10A; format: cell-based, Human; settings: non-cancerous cell line MCF-10A, serum-free media, 48 h
How it was run: (§1)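 Cells were seeded at 5×10^3 per well in complete medium. The next day the medium was replaced with serum-free medium containing test compound (0–100 μM) or free doxorubicin (positive control), with untreated cells in serum-free medium as negative control, for 48 h at 37 °C, 5% CO2. MTT (5 mg/mL solution) was then added for 2 h. Formazan was dissolved in 4 mM HCl/0.1% NP40/2-propanol (1:1:1) and read at 570 nm. Viability was taken relative to untreated cells, in triplicate, with the experiment repeated once. IC50 came from a nonlinear fit of normalized data against log concentration.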

MDA-MB-468 = assay: MTT cytotoxicity assay, MDA-MB-468; format: cell-based, Human; settings: MDA-MB-468 breast cancer cell line, serum-free media, 48 h
How it was run: as §1

`COc1cccc2c1C(=O)c1c(O)c3c(c(O)c1C2=O)C[C@@](O)(C(=O)CO)C[C@@H]3O[C@H]1C[C@H](N)[C@H](O)[C@H](C)O1` [Dox, Doxorubicin hydrochloride] was tested. Which IC50 (MCF-10A) did it give?
Its IC50 is 240 nM.

And the IC50 (MDA-MB-468)?
The IC50 was 350 nM.
